# Published values gathered from unrelated publications.
# Compare with care: the assays were run in different laboratories.
# JAK1 JH2: Tyrosine-protein kinase JAK1, JH2 (JAK1, Homo sapiens, UniProt P23458)
# JAK1 JH1: Tyrosine-protein kinase JAK1, JH1 (JAK1, Homo sapiens, UniProt P23458)
# JAK1: Tyrosine-protein kinase JAK1 (JAK1, Homo sapiens, UniProt P23458)
Compound,target,read-out,mode,method,concentration,endpoint,value
CN([C@@H]1CCc2c(CC(=O)O)c3cc(S(C)(=O)=O)ccc3n2C1)S(=O)(=O)c1ccc(F)cc1,JAK1 JH2,cell-free assay,,competition with immobilised ligand,1 µM,remaining binding,94%
Nc1ncnc2occ(-c3ccc(NC(=O)Nc4cc(C(F)(F)F)ccc4F)cc3)c12,JAK1 JH1,cell-free assay,inhibitor,,20 µM,remaining signal,0.9%
COc1cc2c(Nc3ccc(Br)cc3F)ncnc2cc1OCC1CCN(C)CC1,JAK1,cell-free assay,,,0.5 µM,remaining signal,99.1%
CC(C)(C)c1nc(-c2cccc(NS(=O)(=O)c3c(F)cccc3F)c2F)c(-c2ccnc(N)n2)s1,JAK1,enzyme activity,inhibitor,radiometric,1 µM,remaining activity,84%
CS(=O)(=O)Nc1cccc(-c2csc(NC(=O)CSc3nc4nccnc4c(=O)n3CCc3ccccc3)n2)c1,JAK1,enzyme activity,inhibitor,,10 µM,inhibition,9%
CN(c1nccc(-c2cnn3ncccc23)n1)C1CC1,JAK1,binding,,,1 µM,remaining binding,100%
CN(C)C1CCN(CC#Cc2nn(C3CCCC3)c3nc(NCc4ccccc4)ncc23)C1 (stereo not shown),JAK1,enzyme activity,inhibitor,FRET,0.1 µM,inhibition,2%
N[C@H]1CCN(c2nccc(-c3cnn4ncccc34)n2)C1,JAK1 JH1,cell-free assay,,,1 µM,remaining signal,100%
CS(=O)(=O)NCC[C@H](NC(=O)c1cncc2c1cnn2-c1ccc(F)cc1)c1ccnc(S(C)(=O)=O)c1,JAK1 JH2,cell-free assay,,competition with immobilised ligand,1 µM,remaining binding,100%
CCCS(=O)(=O)Nc1ccc(F)c(C(=O)c2c[nH]c3ncc(-c4ccc(Cl)cc4)cc23)c1F,JAK1,enzyme activity,inhibitor,,1 µM,inhibition,< 20%
CC1=C(C#N)[C@@H](c2ccc3[nH]nc(C)c3c2)C(C#N)=C(c2ccc(Cl)cc2)N1,JAK1 JH2,cell-free assay,,competition with immobilised ligand,1 µM,remaining binding,38.2%
CN(CCCC(F)(F)F)c1nccc(-c2cnn3ncccc23)n1,JAK1,binding,,,1 µM,remaining binding,100%
COc1cc2ncnc(Nc3ccc(F)c(Cl)c3)c2cc1OCCCN1CCOCC1,JAK1,cell-free assay,,,0.5 µM,remaining signal,102%
O=C(Nc1cnn(-c2csc(C(=O)NC3COC3)c2)c1)Nc1ccccc1Cl,JAK1,enzyme activity,inhibitor,,5 µM,remaining activity,98.7%
CS(=O)(=O)N1CCCC(NC(=O)[C@H](CCC2CCCCC2)NC(=O)c2ccc(CNC(=O)c3cnc4ccccn34)cc2)C1 (stereo partly shown),JAK1 JH1,cell-free assay,,competition with immobilised ligand,0.1 µM,remaining binding,64%
CCOc1cc(-c2nncn2C)ccc1Nc1ncc2cc(C)nc(NCC(C)(C)C)c2n1,JAK1,enzyme activity,inhibitor,FRET,1 µM,inhibition,< 15%
CN(c1ccnc(CNc2nc(Nc3ccc4c(c3)CC(=O)N4)ncc2C(F)(F)F)n1)S(C)(=O)=O,JAK1 JH1,cell-free assay,,competition with immobilised ligand,1 µM,remaining binding,94%
Cc1cnc(NC2CCOCC2)nc1-n1cnc(C(=O)NC(CN)c2cc(F)cc(Cl)c2)c1 (stereo not shown),JAK1 JH1,enzyme activity,inhibitor,radiometric,1 µM,remaining activity,93%
CCS(=O)(=O)c1cc2cc(C[C@](O)(CC(C)(C)c3ccc(F)cc3C(N)=O)C(F)(F)F)[nH]c2cn1,JAK1 JH1,cell-free assay,,competition with immobilised ligand,1 µM,remaining binding,96%
COc1cc2ncnc(Nc3ccc(Oc4ccccc4)c(C)c3C)c2cc1OC,JAK1,enzyme activity,inhibitor,,1 µM,inhibition,-4%
O=C(NCc1ncc(C(F)(F)F)cc1Cl)c1ccc2c(c1)C1(CCS(=O)(=O)CC1)[C@@H](C1CC1)N2S(=O)(=O)c1ccc(F)cc1,JAK1 JH2,cell-free assay,,competition with immobilised ligand,1 µM,remaining binding,85%
C=CC(=O)Nc1cc(Nc2nccc(Nc3cc(Cl)c(F)cc3C(C)(C)O)n2)c(OC)cc1N1CC[C@@H](N(C)C)C1,JAK1,enzyme activity,inhibitor,,1 µM,inhibition,6%
